The values that follow come from ChEMBL document CHEMBL2203076, “Kandenols A-E, eudesmenes from an endophytic Streptomyces sp. of the mangrove tree Kandelia candel” (2012).

In brackets after ≈: the same amount, converted by molar mass.

Assay type in all cases: functional
One assay concerns Enterococcus faecalis. Nature of the assay: Antimicrobial activity against vancomycin-resistant Enterococcus faecalis 1528 R10 by broth microdilution method. Put shortly:
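MIC read-out by standard broth microdilution against E. faecalis 1528 R10, run in the same panel as Bacillus subtilis ATCC 6633 and Mycobacterium vaccae IMET 10670.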
(In general: In broth dilution the organism is exposed to a series of concentrations in liquid medium.)

The next assay deals with Mycolicibacterium vaccae. Nature of the assay: Antimicrobial activity against Mycobacterium vaccae ATCC IMET 10670 by broth microdilution method.
In a further assay the test system is Bacillus subtilis. Nature of the assay: Antimicrobial activity against Bacillus subtilis ATCC 6633 by broth microdilution method.

By MIC is commonly meant the smallest concentration in the dilution series that meets the test's criterion for growth inhibition. As for `CC1=CC(=O)C[C@]2(C)C[C@@H](O)[C@H](C(C)(C)O)C[C@@H]12` (relative stereo) [KANDENOL A], the results for the MIC in the assay with Enterococcus faecalis, against Mycolicibacterium vaccae and with Bacillus subtilis were over 100 µg/mL, 12.5 µg/mL (≈ 49.5 µM) and 50 µg/mL (≈ 198 µM), respectively.
In the case of `CC1=CC(=O)C[C@]2(C)C[C@@H](O)[C@H](C(C)(C)O)C[C@@]12O` (relative stereo) [KANDENOL B], the values for the MIC in the assay with Enterococcus faecalis, against Mycolicibacterium vaccae and in the assay on Bacillus subtilis were over 100 µg/mL, 12.5 µg/mL (≈ 46.6 µM) and 50 µg/mL (≈ 186 µM), respectively.
On the same counts, the results for `O=C(O)c1cn(C2CC2)c2cc(N3CCNCC3)c(F)cc2c1=O` [CIPROFLOXACIN] are 0.78 µg/mL (≈ 2.35 µM), 0.1 µg/mL (≈ 0.302 µM) and under 0.05 µg/mL.
Regarding `CC1=CC(=O)C[C@]2(C)C[C@@H](O)[C@H](C(C)(C)O)C[C@@]12OO` [KANDENOL C], the results for the MIC against Enterococcus faecalis, against Mycolicibacterium vaccae and in the assay with Bacillus subtilis were over 100 µg/mL, 12.5 µg/mL (≈ 44 µM) and over 100 µg/mL, respectively.
For the molecule `CC1=CC(=O)C[C@]2(C)CC[C@H](C(C)(C)O)C[C@@]12OO` [KANDENOL D], the MIC with Enterococcus faecalis is over 100 µg/mL; against Mycolicibacterium vaccae it was 25 µg/mL (≈ 93.2 µM); in the assay on Bacillus subtilis, 50 µg/mL (≈ 186 µM).
On the same counts, the results for `CC1=CC(=O)C[C@]2(C)C[C@@H](O)[C@@H]3C[C@@]12OC3(C)C` [KANDENOL E] are over 100 µg/mL, 12.5 µg/mL (≈ 49.9 µM) and 50 µg/mL (≈ 200 µM).
